Measurements gathered from unrelated publications.
Protocols differ between the studies behind these lines.
Target: Serine/threonine-protein kinase PAK 6 (PAK6, Homo sapiens, UniProt Q9NQU5)

O=C(NCc1ncc(C(F)(F)F)cc1Cl)c1ccc2c(c1)C1(CCS(=O)(=O)CC1)[C@H](C1CC1)N2S(=O)(=O)c1ccc(F)cc1 — remaining binding (cell-free assay, competition with immobilised ligand; 1 µM): 100%
FC(F)(F)Oc1cccc(-c2cnc3ccc(-c4ccncc4)nn23)c1 — activity vs control (enzyme activity, inhibitor, radiometric; 1 µM): 97%
CC/C(=N\NC(=O)NCc1cccc(O)c1)c1ccc(O)c(C)c1O — inhibition (enzyme activity, inhibitor; 0.1 µM): 1.5%
CNC(=O)c1ccc(Nc2ncc(C(F)(F)F)c(NCc3nccnc3N(C)S(C)(=O)=O)n2)cc1 — remaining binding (cell-free assay, competition with immobilised ligand; 0.1 µM): 100%
Cc1cc(NC(=O)c2cccc3cc(-c4cccc5[nH]nc(N)c45)ccc23)ccc1F — activity vs control (enzyme activity, inhibitor; 0.1 µM): 104%
O=C(O)[C@@H]1[C@@H](Cn2nnc3ccccc3c2=O)CC[C@H]1C(=O)c1ccc(OCCC2CCOCC2)cc1 — remaining binding (cell-free assay, competition with immobilised ligand; 1 µM): 99%
Cc1cnc(NC2CCOCC2)nc1-n1cnc(C(=O)NC(CN)c2cc(F)cc(Cl)c2)c1 (centres unmarked) — remaining activity (enzyme activity, inhibitor, radiometric; 1 µM): 70%
N#CCCc1ccc2c(c1)-c1[nH]c3ccc([N+](=O)[O-])cc3c1CC(=O)N2 — remaining signal (cell-free assay; 0.5 µM): 104%
O=C(Nc1cnn(-c2csc(C(=O)NC3COC3)c2)c1)Nc1c(F)cccc1Cl — remaining activity (enzyme activity, inhibitor; 5 µM): 92.9%
CCN(CC)c1ccc(C2=NNC(=O)CC2C)cc1[N+](=O)[O-] (centres unmarked) — remaining activity (enzyme activity, inhibitor; 10 µM): 126%
O=C1CCc2cc(Nc3cc(OC4CCOCC4)c([N+](=O)[O-])cc3Cl)ccc2N1 — remaining binding (cell-free assay, competition with immobilised ligand; 1 µM): 86%
CNC(=O)c1cc(Oc2ccc(NC(=O)Nc3ccc(Cl)c(C(F)(F)F)c3)cc2)ccn1 — inhibition (enzyme activity, inhibitor; 10 µM): -29%
Nc1nc(Nc2ccccc2)sc1C(=O)c1c(F)cccc1F — remaining activity (enzyme activity, inhibitor; 10 µM): 87%
Nc1ncnc2occ(-c3ccc(NC(=O)Nc4cc(C(F)(F)F)ccc4F)cc3)c12 — remaining signal (cell-free assay, inhibitor; 20 µM): 53%
CN(C)c1nccc(-c2cnn3ncccc23)n1 — remaining binding (binding; 1 µM): 100%
CC(C)(C)c1nc2c(s1)c1nc(N)ncc1c1ccc(NS(=O)(=O)c3c(F)cccc3F)c(F)c12 — remaining activity (enzyme activity, inhibitor, radiometric; 1 µM): 89%
CCN(CC)CCNC(=O)c1c(C)[nH]c(/C=C2\C(=O)Nc3ccc(F)cc32)c1C — inhibition (enzyme activity, inhibitor; 0.3 µM): -11%
CC(=O)N1CCC(c2ccc(C(=O)NC3=NCCN3)cc2C(F)(F)F)CC1 — remaining binding (cell-free assay, competition with immobilised ligand; 1 µM): 100%
Nc1nc(NC2CCCCC2)sc1C(=O)c1ccccc1 — remaining activity (enzyme activity, inhibitor; 10 µM): 93%
Cc1ccc(NC(=O)c2ccc(CN3CCN(C)CC3)cc2)cc1Nc1nc(-c2cccnc2)cs1 — remaining signal (cell-free assay; 0.5 µM): 101%
COc1cc(Nc2cnc(C#N)c(O[C@H](C)CN(C)C)n2)ncc1-c1cnn(C)c1 — remaining activity (enzyme activity, inhibitor, radiometric; 10 µM): 43%
CO[C@H]1CC[C@H](CNc2ccc(S(=O)(=O)NC(=O)c3ccc(N4CCN(CC5=C(c6ccc(Cl)cc6)CC(C)(C)CC5)CC4)cc3Oc3cnc4[nH]ccc4c3)cc2[N+](=O)[O-])CC1 — remaining binding (cell-free assay, competition with immobilised ligand; 1 µM): 75%
Cn1c(=O)n(-c2ccc(C(C)(C)C#N)cc2)c2c3cc(-c4cnc5ccccc5c4)ccc3ncc21 — remaining activity (enzyme activity, inhibitor; 10 µM): 105%
Cc1sc(C(=O)NC2COC2)cc1-n1cc(NC(=O)Nc2c(F)cccc2Cl)cn1 — remaining activity (enzyme activity, inhibitor; 10 µM): 99.9%
O=C1Nc2ccc(Cl)cc2C1=Cc1cc(Cl)c(O)c(Cl)c1 — remaining signal (cell-free assay; 0.5 µM): 97%
CCc1ccccc1C(=O)Nc1n[nH]c2c(C)c(F)c(C3C(C#N)=C(C)N(C)C(C)=C3C#N)cc12 — remaining binding (cell-free assay, competition with immobilised ligand; 1 µM): 93%
COc1cc2ncnc(Nc3ccc(Oc4ccccc4)cc3C)c2cc1OC — inhibition (enzyme activity, inhibitor; 1 µM): 3%
FC(F)c1nc2ccccc2n1-c1nc(N2CCOCC2)nc(N2CCOCC2)n1 — remaining activity (enzyme activity, inhibitor; 10 µM): 93%
Cn1cc(Cl)c2c(Oc3c(F)cc(Nc4cc(Cl)nc(N)n4)cc3F)ccnc21 — remaining binding (cell-free assay, competition with immobilised ligand; 0.1 µM): 100%
